Experimental findings from ChEMBL document CHEMBL1649441, “Potency and bactericidal activity of iclaprim against recent clinical gram-positive isolates” (2009) are described below.

In general, MIC refers to the lowest concentration that inhibits growth of the organism. In general, MIC50 refers to an inhibitory concentration at the 50% level, which refers to growth in some studies and to a panel of isolates in others. Higher therefore signals lower susceptibility. What is called MIC90 is an inhibitory concentration at the 90% level, which refers to growth in some studies and to a panel of isolates in others.

Format in all cases: functional
In test [1] the test system is Enterococcus faecium. Briefly: Antibacterial activity against Enterococcus faecium assessed as resistant isolates by CLSI broth microdilution method. A general note: Dilution methods test growth across graded concentrations, often in twofold steps.
For test [2], the system named is Enterococcus faecalis. Briefly: Antibacterial activity against Enterococcus faecalis assessed as resistant isolates by CLSI broth microdilution method.
The test system of test [3] is Enterococcus faecium. Briefly: Antibacterial activity against Enterococcus faecium assessed as susceptible isolates by CLSI broth microdilution method.
Test [4] has as its system Enterococcus faecalis. Nature of the test: Antibacterial activity against Enterococcus faecalis assessed as susceptible isolates by CLSI broth microdilution method.
Test [5] relates to Enterococcus faecalis. Briefly: Antibacterial activity against Enterococcus faecalis by CLSI broth microdilution method.
In test [6] the test system is Enterococcus faecium. Briefly: Antibacterial activity against Enterococcus faecium by CLSI broth microdilution method.
Test [7] relates to Streptococcus sp. 'group B'. Briefly: Antibacterial activity against Beta-hemolytic Streptococcus group B assessed as resistant isolates by CLSI broth microdilution method. The essentials:
(§1)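 Recent clinical isolates from skin/soft tissue, bloodstream and respiratory specimens. Tested by broth microdilution per CLSI M7-A7 and M100-S18, with the appropriate quality controls. The thymidine content of the test medium was assessed to rule out artifactual inhibition.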

Test [8] relates to Streptococcus sp. 'group B'. Nature of the test: Antibacterial activity against Beta-hemolytic Streptococcus group B assessed as susceptible isolates by CLSI broth microdilution method. The essentials:
(§2)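 Clinical isolates from skin/soft tissue, bloodstream and respiratory specimens were tested by broth microdilution per CLSI M7-A7 and M100-S18, with quality controls. Values are the number of isolates inhibited at each concentration, or MIC / percent susceptible. Highest concentration tested was 8 µg/ml for iclaprim and trimethoprim-sulfamethoxazole, and 64 µg/ml for trimethoprim.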

The subject of test [9] is Streptococcus sp. 'group A'. Nature of the test: Antibacterial activity against Beta-hemolytic Streptococcus group A assessed as resistant isolates by CLSI broth microdilution method. The essentials:
as §1

Test [10] has as its system Streptococcus sp. 'group A'. Briefly: Antibacterial activity against Beta-hemolytic Streptococcus group A assessed as susceptible isolates by CLSI broth microdilution method. In short, it runs like this:
as §2

Test [11] has as its system Staphylococcus aureus. Briefly: Antibacterial activity against Methicillin-sensitive Staphylococcus aureus assessed as susceptible isolates by CLSI broth microdilution method.
Test [12] relates to Staphylococcus aureus. Nature of the test: Antibacterial activity against Methicillin-resistant Staphylococcus aureus assessed as resistant isolates by CLSI broth microdilution method.
Test [13] has as its system Staphylococcus aureus. Briefly: Antibacterial activity against Methicillin-resistant Staphylococcus aureus assessed as susceptible isolates by CLSI broth microdilution method.
The subject of test [14] is Staphylococcus aureus. Briefly: Antibacterial activity against Methicillin-sensitive Staphylococcus aureus assessed as resistant isolates by CLSI broth microdilution method.
Test [15] relates to Staphylococcus aureus. Briefly: Antibacterial activity against Methicillin-sensitive Staphylococcus aureus by CLSI broth microdilution method.
Test [16] has as its system Staphylococcus aureus. Briefly: Antibacterial activity against Methicillin-resistant Staphylococcus aureus by CLSI broth microdilution method.
The subject of test [17] is Streptococcus sp. 'group A'. Briefly: Antibacterial activity against Beta-hemolytic Streptococcus group A by CLSI broth microdilution method. In short, it runs like this: as §2
Test [18] deals with Streptococcus sp. 'group B'. Briefly: Antibacterial activity against Beta-hemolytic Streptococcus group B by CLSI broth microdilution method. The essentials: as §2

In brackets after ≈: the same amount, converted by molar mass.

Take `CC1(C)S[C@@H]2[C@H](NC(=O)[C@H](N)c3ccccc3)C(=O)N2[C@H]1C(=O)O` [AMPICILLIN]: the Activity in the test on Enterococcus faecium [1] was 88.1%; in the test on Enterococcus faecalis [2], 0%; in the test with Enterococcus faecium [3] it was 11.9%; in the test with Enterococcus faecalis [4], 100%. In the test with Enterococcus faecalis [5], this molecule registered a minimal inhibitory concentration (MIC) of no more than 4 µg/mL. The MIC50 against Enterococcus faecalis [5] is no more than 4 µg/mL; with Enterococcus faecium [6], greater than 16 µg/mL. For the same molecule, the MIC90 against Enterococcus faecalis [5] is no more than 4 µg/mL; against Enterococcus faecium [6] it was greater than 16 µg/mL.
As to `CCC[C@@H]1C[C@@H](C(=O)N[C@@H]([C@H]2O[C@H](SC)[C@H](O)[C@@H](O)[C@H]2O)[C@H](C)Cl)N(C)C1` [CLINDAMYCIN], the Activity is listed as 10.3% in [7]; 88.7% in [8]; 3.3% in test [9]; 96.4% in [10]; 96.4% with Staphylococcus aureus [11]; 47% in the test with Staphylococcus aureus [12]. Further, the Activity in the test on Staphylococcus aureus [13] amounted to 52.7%; in the test on Staphylococcus aureus [14], 3.4%. Moreover, the MIC50 against Staphylococcus aureus [15] was no more than 0.12 µg/mL; in test [17], no more than 0.12 µg/mL; in test [18], no more than 0.12 µg/mL; against Enterococcus faecalis [5], greater than 4 µg/mL; with Enterococcus faecium [6], greater than 4 µg/mL. Besides, the MIC90 was no more than 0.12 µg/mL against Staphylococcus aureus [15]; greater than 4 µg/mL against Staphylococcus aureus [16]; no more than 0.12 µg/mL in test [17]; greater than 4 µg/mL in [18]; greater than 4 µg/mL against Enterococcus faecalis [5]; greater than 4 µg/mL with Enterococcus faecium [6]. For the same molecule, the MIC in [17] and in test [18] was no more than 0.12 µg/mL throughout.
Turning to `CC[C@H]1OC(=O)[C@H](C)[C@@H](O[C@H]2C[C@@](C)(OC)[C@@H](O)[C@H](C)O2)[C@H](C)[C@@H](O[C@@H]2O[C@H](C)C[C@H](N(C)C)[C@H]2O)[C@](C)(O)C[C@@H](C)C(=O)[C@H](C)[C@@H](O)[C@]1(C)O` [ERYTHROMYCIN], the Activity in the test with Enterococcus faecium [1] turned out to be 84.5%; with Enterococcus faecalis [2] it was 52.9%; in the test with Enterococcus faecium [3], 3%; in the test with Enterococcus faecalis [4] it was 13.5%; in test [7], 26%; in test [8] it was 73%. The Activity in test [9] is 16.1%; in the test on Staphylococcus aureus [11], 77.9%; in the test on Staphylococcus aureus [12], 84.3%; in the test with Staphylococcus aureus [13], 14.6%; in the test on Staphylococcus aureus [14], 21.1%. Further, the MIC50 in the test with Staphylococcus aureus [15] is 0.25 µg/mL (≈ 0.341 µM); with Staphylococcus aureus [16], greater than 4 µg/mL; in test [17], no more than 0.12 µg/mL; in test [18] it was no more than 0.12 µg/mL; in the test with Enterococcus faecalis [5], greater than 4 µg/mL; against Enterococcus faecium [6], greater than 4 µg/mL. Also, the MIC90 (in the test on Staphylococcus aureus [15]; in [17]; in [18]; in the test with Enterococcus faecalis [5]; against Enterococcus faecium [6]) was greater than 4 µg/mL throughout. In addition, in test [17], the MIC is no more than 0.12 µg/mL.
Regarding `C[C@H]1COc2c(N3CCN(C)CC3)c(F)cc3c(=O)c(C(=O)O)cn1c23.C[C@H]1COc2c(N3CCN(C)CC3)c(F)cc3c(=O)c(C(=O)O)cn1c23.O` [LEVOFLOXACIN], the Activity is on record as 82.2% in the test on Enterococcus faecium [1]; 34.2% in the test with Enterococcus faecalis [2]; 14.2% in the test with Enterococcus faecium [3]; 65.2% in the test on Enterococcus faecalis [4]; 0.5% in test [7]; 99.5% in test [8]. The Activity turned out to be 0% in [9]; 94.2% in the test with Staphylococcus aureus [11]; 82.4% in the test with Staphylococcus aureus [12]; 16.8% in the test on Staphylococcus aureus [13]; 5.6% with Staphylococcus aureus [14]. Besides, the MIC50 is 0.25 µg/mL in the test with Staphylococcus aureus [15]; greater than 4 µg/mL against Staphylococcus aureus [16]; 0.5 µg/mL in [17]; 0.5 µg/mL in test [18]; 1 µg/mL against Enterococcus faecalis [5]; greater than 4 µg/mL with Enterococcus faecium [6]. For the same molecule, the MIC90 is 0.5 µg/mL in the test on Staphylococcus aureus [15]; greater than 4 µg/mL in the test with Staphylococcus aureus [16]; 1 µg/mL in test [17]; 1 µg/mL in test [18]; greater than 4 µg/mL in the test on Enterococcus faecalis [5]; greater than 4 µg/mL against Enterococcus faecium [6].
Regarding `CC(=O)NC[C@H]1CN(c2ccc(N3CCOCC3)c(F)c2)C(=O)O1` [LINEZOLID], the Activity was 0.7% with Enterococcus faecium [1]; 0% in the test on Enterococcus faecalis [2]; 99.3% in the test on Enterococcus faecium [3]; 100% in the test on Enterococcus faecalis [4]; 100% in test [8]; 100% in test [10]. For the same molecule, in the test on Staphylococcus aureus [11], the Activity was found to be 100%. For the same molecule, the MIC50 in the test on Staphylococcus aureus [15] amounted to 2 µg/mL (≈ 5.93 µM); in the test on Staphylococcus aureus [16], 2 µg/mL (≈ 5.93 µM); in test [17] it was 1 µg/mL (≈ 2.96 µM); in test [18] it was 1 µg/mL (≈ 2.96 µM); with Enterococcus faecalis [5], 1 µg/mL (≈ 2.96 µM); in the test with Enterococcus faecium [6] it was 1 µg/mL (≈ 2.96 µM). Also, the MIC90 against Staphylococcus aureus [15] is 2 µg/mL (≈ 5.93 µM); against Staphylococcus aureus [16], 2 µg/mL (≈ 5.93 µM); in [17], 1 µg/mL (≈ 2.96 µM); in test [18], 1 µg/mL (≈ 2.96 µM); against Enterococcus faecalis [5], 2 µg/mL (≈ 5.93 µM); against Enterococcus faecium [6], 2 µg/mL (≈ 5.93 µM).
Regarding `CC1(C)S[C@@H]2[C@H](NC(=O)Cc3ccccc3)C(=O)N2[C@H]1C(=O)O` [PENICILLIN G], the Activity in test [8] turned out to be 100%. The Activity in [10] is reported as 100%. Also, in test [17], the MIC was no more than 0.06 µg/mL, the MIC50 is no more than 0.06 µg/mL and the MIC90 was no more than 0.06 µg/mL. In [18], this molecule showed an MIC of no more than 0.06 µg/mL, an MIC50 of no more than 0.06 µg/mL and an MIC90 of no more than 0.06 µg/mL.
With `CN(C)[C@@H]1C(O)=C(C(N)=O)C(=O)[C@@]2(O)C(O)=C3C(=O)c4c(O)cccc4[C@@](C)(O)[C@H]3C[C@@H]12` [TETRACYCLINE], the Activity turned out to be 32% in the test with Enterococcus faecium [1]; 71.3% in the test with Enterococcus faecalis [2]; 67.3% in the test on Enterococcus faecium [3]; 28.4% in the test on Enterococcus faecalis [4]; 77.9% in test [7]; 21.6% in [8]. In addition, the Activity in [9] is 9.6%; in test [10] it was 90.2%; in the test with Staphylococcus aureus [11], 95.8%; in the test with Staphylococcus aureus [12] it was 12.8%; with Staphylococcus aureus [13], 86.5%; with Staphylococcus aureus [14], 4%. The MIC50 in the test with Staphylococcus aureus [15] is no more than 0.5 µg/mL; in test [17] it was no more than 0.5 µg/mL; in test [18], greater than 16 µg/mL; with Enterococcus faecalis [5], greater than 16 µg/mL; in the test with Enterococcus faecium [6] it was no more than 0.5 µg/mL. Also, the MIC90 against Staphylococcus aureus [15] is no more than 0.5 µg/mL; against Staphylococcus aureus [16], greater than 16 µg/mL; in test [17], no more than 0.5 µg/mL; in test [18] it was greater than 16 µg/mL; in the test on Enterococcus faecalis [5] it was greater than 16 µg/mL; in the test with Enterococcus faecium [6], greater than 16 µg/mL. The minimal inhibitory concentration (MIC) (in test [17]; in the test with Enterococcus faecium [6]) was no more than 0.5 µg/mL throughout.
As for `CN[C@H](CC(C)C)C(=O)N[C@H]1C(=O)N[C@@H](CC(N)=O)C(=O)N[C@H]2C(=O)N[C@H]3C(=O)N[C@H](C(=O)N[C@H](C(=O)O)c4cc(O)cc(O)c4-c4cc3ccc4O)[C@H](O)c3ccc(c(Cl)c3)Oc3cc2cc(c3O[C@@H]2O[C@H](CO)[C@@H](O)[C@H](O)[C@H]2O[C@H]2C[C@](C)(N)[C@H](O)[C@H](C)O2)Oc2ccc(cc2Cl)[C@H]1O` [VANCOMYCIN], the Activity in the test with Enterococcus faecium [1] was found to be 43.2%; in the test with Enterococcus faecalis [2], 1.9%; in the test on Enterococcus faecium [3], 55.8%; with Enterococcus faecalis [4], 97.7%; in test [8], 100%; in test [10] it was 100%. The Activity in the test with Staphylococcus aureus [11] was found to be 100%; with Staphylococcus aureus [12], 0%; in the test on Staphylococcus aureus [13] it was 100%; with Staphylococcus aureus [14], 0%. Further, the MIC50 against Staphylococcus aureus [15] was 1 µg/mL (≈ 0.69 µM); against Staphylococcus aureus [16], 1 µg/mL (≈ 0.69 µM); in test [17], no more than 0.5 µg/mL; in test [18] it was no more than 0.5 µg/mL; against Enterococcus faecalis [5], 1 µg/mL (≈ 0.69 µM); against Enterococcus faecium [6], 1 µg/mL (≈ 0.69 µM). Besides, the MIC90 was 1 µg/mL (≈ 0.69 µM) against Staphylococcus aureus [15]; 1 µg/mL (≈ 0.69 µM) against Staphylococcus aureus [16]; no more than 0.5 µg/mL in test [17]; no more than 0.5 µg/mL in test [18]; 2 µg/mL (≈ 1.38 µM) in the test with Enterococcus faecalis [5]; greater than 16 µg/mL with Enterococcus faecium [6]. In addition, the MIC in test [17] and in test [18] was no more than 0.5 µg/mL throughout.
